Sampled rows, rich in hits. Any-hit rate of the full collection: about 4.8%.
Jurkat NFkB inh = lowers PMA/ionomycin-induced NF-kB signal in Jurkat cells. inhibition, % at 4 µM. PMA/ionomycin-induced NF-kB luciferase reporter, luminescence. hit rate 0.53% among 330,000. AID 435003; in the data active = inhibition above about 50%
T cruzi repl = T. cruzi replication inhibition; T. cruzi beta-gal in NIH3T3, luminescence, 90 h; inhibition, % (concentration not given with the values); hit rate 1.4% among 300,000;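 active = mean inhibition across valid replicates above about 55%, limit read from the data; inconclusive = mean below that limit but half or more replicates reach it; inactive = mean below it, under half of replicates reach it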;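 note: signal also drops with host cell toxicity which is not excluded here; 0% = plate median of DMSO wells and 100% = zero luminescence signal; higher percent means less beta-gal luminescence so fewer parasites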
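Test system: β-gal T. cruzi (Tulahuen C4) inside NIH/3T3 cells / Quantity: 5,000 cells/well / Measured by: luminescence from GalScreen with 0.05% NP40, read after 60 min / Medium: DMEM plus 2% FBS / Measure: parasite load inhibition, % / Reagent: Tulahuen C4 trypomastigotes, 5000/well / Schedule: co-culture of at least 90 h after 3 h attachment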
GPR7 antag = human neuropeptides B/W receptor 1 antagonism; hit rate 1.1% among 290,000; inhibition, % at 4.4 µM; AID 1861; GPR7-expressing cells, fluorescence antagonist assay; P48145; in the data active = inhibition above about 16%, passing the limit was not always enough;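 note: cells stimulated with the agonist NPW; 0% = agonist with vehicle and 100% = vehicle without agonist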
Target sequence (P48145 whole entry, looked up): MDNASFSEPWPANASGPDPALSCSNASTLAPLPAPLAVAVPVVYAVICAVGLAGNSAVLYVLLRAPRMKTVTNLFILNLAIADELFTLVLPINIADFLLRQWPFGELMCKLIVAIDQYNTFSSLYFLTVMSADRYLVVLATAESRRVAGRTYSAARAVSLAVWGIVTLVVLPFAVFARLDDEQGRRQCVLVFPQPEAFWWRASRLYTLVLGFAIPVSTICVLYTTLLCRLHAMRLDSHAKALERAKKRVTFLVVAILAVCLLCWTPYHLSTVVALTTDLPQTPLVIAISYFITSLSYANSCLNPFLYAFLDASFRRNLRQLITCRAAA
HSF1 activator = increases HSF-1 driven luciferase reporter signal | NIH3T3-HGL HSF-1 luciferase reporter, MG132, 8 h; 100% = twice DMSO control signal | activation, % at 9 µM | hit rate 1.7% among 300,000;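 active = mean replicate activation of at least 50% with a set share of replicates each reaching 50%; inconclusive = only one of those two conditions met; inactive = mean below 50% and too few replicates reaching it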;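 note: 0% = median of the neutral control wells and 100% = twice that signal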
697 NFkB inh = inhibitors of the PMA/ionomycin-induced NF-kB reporter in 697 B cells | 697 B-cell NF-kB luciferase reporter, 16 h | inhibition, % at 4 µM | hit rate 0.33% among 330,000; in the data active = inhibition above about 35%
HSF1 inh = HSF1 inhibition | NIH3T3-HGL HSE-luciferase, MG132-induced, luminescence 8 h; active compounds read low | activity change, negative = inhibition, % at 7.5 µM (by protocol) | hit rate 0.77% among 300,000;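 active = more than half of replicate wells show activity change below -50%, luminescence cut by over half; inconclusive = some wells, but at most half, below -50%; inactive = no replicate well below -50%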;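 note: luciferase reports HSF-1 transcriptional activity via heat shock element; 0% = median of DMSO wells and -100% = zero luminescence signal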
* hit, by the source's call; ? = inconclusive; / = no result shown.

SMILES | Jurkat NFkB inh | T cruzi repl | GPR7 antag | HSF1 activator | 697 NFkB inh | HSF1 inh
CCCOC1CCCN(C(=O)c2cc(COc3c(F)cccc3F)on2)C1 (stereo not given) | -45 | 3 | -5 | 58* | -66 | 42
O=C(/C=C/c1ccccc1[N+](=O)[O-])N1CCc2ccccc2C1 | 1 | -3 | 8 | 29 | -2 | 15
Cc1ccc(C)c(N2CCN(C(=O)c3ccc(CS(=O)(=O)c4ccccc4C)o3)CC2)c1 | 19 | 2 | -11 | -15 | -10 | -11
CC12CCC(=O)N1C(C(=O)Nc1cccc3ccccc13)CS2 (stereo not given) | -3 | -10 | / | 70* | -10 | 40
Cc1ccc(CN2CCN(c3ccccc3)CC2)o1 | 8 | -4 | -13 | -4 | 10 | -8
COc1cc(OC)cc(C(=O)NCC(=O)NCc2ccccn2)c1 | 15 | / | / | / | 24 | /
CC(NS(=O)(=O)c1ccc2c(c1)oc(=O)n2C)c1ccccc1 (stereo not given) | 7 | -5 | -4 | -3 | -21 | -6
Cc1cc(C)[n+](-c2ccc(C(C)C)cc2)c2[nH]c(=O)[nH]c(=O)c12 | -25 | -6 | -7 | 4 | -9 | -2
COc1cc(NC(=O)c2n[nH]c(=O)c3ccccc23)cc(OC)c1 | -6 | -20 | -6 | 6 | 3 | 1
COc1cc(SC)ccc1C(=O)Nc1nccs1 | -112 | 0 | -3 | 57* | -216 | 17
COc1cccc(CN2CC(C(=O)NCCn3ccc(C)n3)CCC2=O)c1 (stereo not given) | 15 | -12 | -14 | -15 | -8 | 0
CC1=CC2=C(OC1N(C)C)c1cccc3cccc(c13)C2=O (stereo not given) | 18 | 9 | 0 | 63* | -3 | 35
C/C(Cn1cnc([N+](=O)[O-])n1)=N\NC(=O)c1ccc(F)cc1 | 5 | 48 | 5 | 27 | 13 | 9
CCCc1cc(=O)[nH]c(SCC(=O)Nc2oc(C)c3c(C)n[nH]c(=O)c23)n1 | 5 | -4 | / | 6 | -9 | -4
CCN(CC)CC(O)Cn1c2ccccc2c2ccccc21 (stereo not given) | 4 | 4 | -3 | -8 | 8 | 1
CNCc1c(OCc2ccccc2)ccc2ccccc12 | 14 | 18 | 14 | 5 | -20 | -6
CC(C)(C)c1cc(C(=O)NNC(=O)Nc2ccccc2)n(Cc2ccccc2)n1 | 11 | 7 | -20 | 7 | 10 | -4
O=C(COC(=O)c1ccccc1C(=O)c1ccc(Cl)c([N+](=O)[O-])c1)NC1CC1 | 6 | 63* | -4 | ? | -3 | 29
Cc1ccc(CN(C(=O)c2csnn2)C(C(=O)NC2CCCC2)c2ccco2)cc1 (stereo not given) | 5 | -18 | 4 | 10 | -5 | -2
CC(=O)Nc1ccc(NC(=O)CSc2ncc(C(=O)Nc3ccc(Cl)cc3)c(=O)n2C)cc1 | -5 | -30 | / | 48 | -18 | 47
Cc1c(Cl)cccc1NC(=O)CNC(=O)c1ccccc1F | -1 | 7 | -5 | 5 | 3 | 1
N=c1c2c(n(Cc3ccc(F)cc3)c3c1CCC3)CCCC2 | 13 | 63* | -7 | 1 | 6 | -2
O=C(CCc1nc2ccccc2c(=O)[nH]1)NNC(=O)COc1cccc(F)c1 | -6 | / | / | / | 2 | /
CCC(CC)c1nnc(NC(=O)CCc2ccccc2OC)s1 | 19 | -6 | -9 | -19 | 8 | -3
NS(=O)(=O)c1ccc(CCNC(=O)c2cc(-c3ccccc3)nc3ccccc23)cc1 | -4 | 19 | -10 | 64* | -8 | 21
SMILES | Jurkat NFkB inh | T cruzi repl | GPR7 antag | HSF1 activator | 697 NFkB inh | HSF1 inh
CCCNC(=O)Cn1sc2nc(C)cc(C)c2c1=O | -6 | 56* | -15 | 14 | 9 | 4
COc1ccc(-c2nc(C3CCCCC3)no2)cc1OC | -62 | -3 | -2 | 81* | -63 | 36
COc1ccc(OCC(=O)N2CCN(c3nnc(-c4ccccc4)c4ccccc34)CC2)cc1 | 21 | 36 | -6 | -5 | 4 | -6
Nc1ccc(C(=O)N2CCN(S(=O)(=O)/C=C/c3ccccc3)CC2)cc1[N+](=O)[O-] | 13 | -5 | / | 8 | 3 | -1
COc1ccc(C2=NN(C)C(=NCc3ccccc3)SC2)cc1 | -10 | -25 | 17 | 53* | -15 | 22
Cn1ccnc1C1CCCCN1Cc1nc(-c2ccc3c(c2)OCO3)no1 (stereo not given) | -11 | -1 | 49* | 5 | -9 | 0
Cc1oc(/N=C/c2ccc(O)cc2O)c(C#N)c1C | -3 | -3 | -3 | 18 | 2 | -1
CCCC(=O)Nc1sc(C(=O)Nc2cccc(N)c2)c(C)c1C(=O)OC | -101 | 29 | -3 | -71 | -79 | -67*
COC(=O)c1[nH]c2cc(C)ccc2c1NC(=O)CN1CCCc2ccccc21 | -20 | 59* | 4 | 41 | -28 | 10
Cc1ccc(OCC(=O)Nc2ccc3c(c2)OCCO3)cc1C | 0 | -7 | -14 | -59 | -17 | -63*
Cc1ccc(C)c(OCC(=O)Nc2ccc(N3CCOCC3)cc2N2CCOCC2)c1 | 8 | / | / | / | 11 | /
COC(=O)CCC(=O)Nc1sc(C)c(C)c1C(N)=O | -1 | -17 | 1 | 5 | 8 | 7
O=C(c1cccc(S(=O)(=O)N2CCOCC2)c1)N1CCCCCC1 | -1 | -5 | -4 | 11 | -8 | -7
COCCn1c(SCC(=O)NNC(=O)c2cc(Cl)ccc2OC)nnc1-c1ccncc1 | 2 | / | / | / | 19 | /
CCN(c1ccccc1)S(=O)(=O)c1ccc(Cl)c(NC(=O)CN2CCCCCC2)c1 | -11 | 60* | -12 | -23 | -20 | -3
CCOc1ccc(NC(=O)CCSc2nc3c(c(CC)c2C#N)C(=O)CC(C)(C)C3)cc1 | 0 | 55* | -3 | 2 | 14 | 1
COc1ccc(C(=O)C2CCCN(S(=O)(=O)N(C)C)C2)c(C)c1 (stereo not given) | -10 | -6 | -10 | 4 | -5 | 4
CC1(C)CC(=O)C=C(N2CCNCC2)C1 | -5 | -5 | 2 | 2 | 18 | -2
O=C(Nc1cccs1)Nc1ccc(F)cc1F | -12 | -23 | 1 | 98* | 0 | 47
COc1ccc(C(=O)C2CCCN(S(=O)(=O)C(C)C)C2)c(C)c1 (stereo not given) | -1 | -18 | -1 | 62* | 0 | 15
CCCCc1n[nH]c2c1/C(=N/OCC)CC(C)(C)C2 | 20 | 10 | 4 | -77 | -1 | -74*
Cc1ccc(NCC(=O)N/N=C\C(Br)=C\c2ccccc2)cc1 | -1 | 49 | -9 | 145* | -6 | 110
O=C(NCc1ccco1)c1ccc(COc2cc(Cl)ccc2Cl)cc1 | -20 | -5 | -1 | 76* | -41 | 31
CC(=O)Oc1ccc(Cl)cc1/C=C/c1ccc2ccccc2n1 | -107 | -4 | -7 | 60* | -149 | 46
